From ChEMBL document CHEMBL5252669, “Semisynthetic blasticidin S ester derivatives show enhanced antibiotic activity” (RSC Med Chem, 2023)
≈ marks a conversion by molar mass, not a printed value. Calls of active or inactive are those of the source. No cut-off for these calls is given here.

What was measured:
[1] = Selectivity index, ratio of CC50 for human MRC5 cells to IC50 for vancomycin-resistant Enterococcus; assay type: toxicity; conditions: read-out: Ratio CC50/IC50
Enterococcus faecalis [2] = experiment: Antibacterial activity against Enterococcus faecalis ATCC 29212 incubated for 20 hrs by broth microdilution method; conditions: ATCC 29212, 20 h
[3] = Selectivity index, ratio of CC50 for human MRC5 cells to IC50 for methicillin resistant Staphylococcus aureus; assay type: toxicity; conditions: read-out: Ratio CC50/IC50
Staphylococcus aureus [4] = experiment: Antibacterial activity against NorA deleted Staphylococcus aureus incubated for 16 hrs by broth microdilution method; assay type: functional, organism-based; conditions: for IC50: 16 h; for MIC: time 16 hrs
Summary of the method: (§1)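 Cation-adjusted Mueller-Hinton broth microdilution. Overnight cultures from single colonies were diluted to OD600 0.004. Final compound range was 256–2 μg mL−1 in 1:1 methanol/water vehicle, with doxycycline and vehicle controls. Plates were incubated 16 h at 37 °C. OD600 was normalized to controls, and MIC was the lowest concentration inhibiting >90% growth. Two biological replicates in duplicate; reported as a range.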

Staphylococcus aureus [5] = experiment: Antibacterial activity against Staphylococcus aureus assessed as zone of inhibition incubated for 18 hrs by spot on lawn assay; assay type: functional, organism-based
Summary of the method: (§2)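 Overnight LB cultures diluted to OD600 0.01 in 0.7% LB top agar, overlaid on 1.5% LB agar; 5 mg mL−1 aqueous compound spotted at 35, 25, 10 and 5 μg with 1:1 water/methanol vehicle spot; 37 °C, 18 h; inhibition zone diameter measured by ruler.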

[6] = Cytotoxicity against human MRC5 cells incubated for 24 hrs by MTS assay; assay type: toxicity, cell-based
Summary of the method: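 MRC-5 lung fibroblasts seeded 5000 per well; medium replaced with compound 16–192 μg mL−1 or matching 1:1 methanol:water vehicle; 24 h, then MTS 3–4 h; absorbance 490 nm; viability relative to untreated cells, normalized to vehicle; CC50 from two independent assays in duplicate, mean ± SD.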

Saccharomyces cerevisiae = experiment: Antifungal activity against Saccharomyces cerevisiae incubated for 16 hrs by broth microdilution method; assay type: functional
Candida albicans [7] = experiment: Antifungal activity against Candida albicans incubated for 16 hrs by broth microdilution method; assay type: functional
[8] = Selectivity index, ratio of CC50 for human MRC5 cells to IC50 for Acinetobacter baumannii ATCC 17978; assay type: toxicity; conditions: read-out: Ratio CC50/IC50
Staphylococcus aureus [9] = experiment: Antibacterial activity against NorA deleted Staphylococcus aureus assessed as zone of inhibition incubated for 18 hrs by spot on lawn assay; assay type: functional, organism-based; summary of the method: as §2
Enterococcus faecalis [10] = experiment: Antibacterial activity against Enterococcus faecalis ATCC 29212 assessed as zone of inhibition incubated for 18 hrs by spot on lawn assay; assay type: functional, organism-based; summary of the method: as §2
Staphylococcus aureus [11] = experiment: Antibacterial activity against wild type Staphylococcus aureus 8810 incubated for 16 hrs by broth microdilution method; assay type: functional, organism-based; conditions: for IC50: Staphylococcus aureus, 8810, 16 h; for MIC: Staphylococcus aureus, 8810, time 16 hrs; summary of the method: as §1
[12] = Selectivity index, ratio of CC50 for human MRC5 cells to IC50 for Enterococcus faecalis ATCC 29212; assay type: toxicity; conditions: read-out: Ratio CC50/IC50
Staphylococcus aureus [13] = experiment: Antibacterial activity against methicillin resistant Staphylococcus aureus assessed as zone of inhibition incubated for 18 hrs by spot on lawn assay; assay type: functional, organism-based
Summary of the method: (§3)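 Spot-on-lawn assay. Plates of 1.5% agar in LB were overlaid with 0.7% LB agar seeded with overnight culture at 0.01 OD600. Aqueous 5 mg mL−1 solutions were spotted at 35, 25, 10 and 5 μg, with a 1:1 water/methanol vehicle spot. After 18 h at 37 °C, inhibition zone diameters were measured with a ruler.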

[14] = Selectivity index, ratio of CC50 for human MRC5 cells to IC50 for NorA deleted Staphylococcus aureus; assay type: toxicity; conditions: read-out: Ratio CC50/IC50
[15] = Selectivity index, ratio of CC50 for human MRC5 cells to IC50 for Staphylococcus aureus; assay type: toxicity; conditions: read-out: Ratio CC50/IC50
[16] = Selectivity index, ratio of CC50 for human MRC5 cells to IC50 for Klebsiella pneumoniae ATCC 29665; assay type: toxicity; conditions: read-out: Ratio CC50/IC50
Klebsiella pneumoniae = experiment: Antibacterial activity against Klebsiella pneumoniae ATCC 29665 incubated for 16 hrs by broth microdilution method; assay type: functional, organism-based; conditions: for IC50: ATCC 29665, 16 h; for MIC: ATCC 29665, time 16 hrs
[17] = Selectivity index, ratio of CC50 for human MRC5 cells to IC50 for MexAB-OprM deleted Pseudomonas aeruginosa; assay type: toxicity; conditions: read-out: Ratio CC50/IC50
Acinetobacter baumannii = experiment: Antibacterial activity against Acinetobacter baumannii ATCC 17978 incubated for 16 hrs by broth microdilution method; assay type: functional, organism-based; conditions: for IC50: ATCC 17978, 16 h; for MIC: ATCC 17978, time 16 hrs
Enterococcus [18] = experiment: Antibacterial activity against vancomycin-resistant Enterococcus assessed as zone of inhibition incubated for 18 hrs by spot on lawn assay; assay type: functional, organism-based; summary of the method: as §3
Pseudomonas aeruginosa = experiment: Antibacterial activity against MexAB-OprM deleted Pseudomonas aeruginosa incubated for 16 hrs by broth microdilution method; assay type: functional, organism-based; conditions: for IC50: 16 h; for MIC: time 16 hrs
Staphylococcus aureus [19] = experiment: Antibacterial activity against methicillin resistant Staphylococcus aureus ATCC 43300 incubated for 16 hrs by broth microdilution method; assay type: functional, organism-based; conditions: for IC50: ATCC 43300, 16 h; for MIC: ATCC 43300, time 16 hrs; summary of the method: as §1
Candida albicans [20] = experiment: Antifungal activity against Candida albicans assessed as zone of inhibition incubated for 18 hrs by spot on lawn assay; assay type: functional, organism-based; summary of the method: as §2
Enterococcus [21] = experiment: Antibacterial activity against vancomycin-resistant Enterococcus incubated for 20 hrs by broth microdilution method

## COC(=O)[C@H]1O[C@@H](n2ccc(N)nc2=O)C=C[C@@H]1NC(=O)C[C@@H](N)CCN(C)C(=N)N
[1]
  selectivity ratio: 0.6
Enterococcus faecalis [2]
  IC50: 9.2 µg/mL (≈ 21.1 µM)
  MIC: 16 µg/mL (≈ 36.7 µM)
[3]
  selectivity ratio: 1.7
Staphylococcus aureus [4]
  IC50: 21.5 µg/mL (≈ 49.3 µM)
  MIC: 32 µg/mL (≈ 73.3 µM)
Staphylococcus aureus [5]
  Activity: Active
[6]
  CC50 at 24 h: 18.3 µg/mL (≈ 41.9 µM)
Saccharomyces cerevisiae
  MIC: 32 µg/mL (≈ 73.3 µM)
Candida albicans [7]
  MIC: > 256 µg/mL
[8]
  selectivity ratio: 1.8
Staphylococcus aureus [9]
  Activity: Active
Enterococcus faecalis [10]
  Activity: Active
Staphylococcus aureus [11]
  IC50: 11.4 µg/mL (≈ 26.1 µM)
  MIC: 32 µg/mL (≈ 73.3 µM)
[12]
  selectivity ratio: 2
Staphylococcus aureus [13]
  Activity: Active
[14]
  selectivity ratio: 0.8
[15]
  selectivity ratio: 1.6
[16]
  selectivity ratio: 0.5
Klebsiella pneumoniae
  IC50: 34.3 µg/mL (≈ 78.6 µM)
  MIC: 64 µg/mL (≈ 147 µM)
[17]
  selectivity ratio: 0.5
Acinetobacter baumannii
  IC50: 10.2 µg/mL (≈ 23.4 µM)
  MIC: 32 µg/mL (≈ 73.3 µM)
Enterococcus [18]
  Activity: Active
Pseudomonas aeruginosa
  IC50: 35.1 µg/mL (≈ 80.4 µM)
  MIC: 128 µg/mL (≈ 293 µM)
Staphylococcus aureus [19]
  IC50: 10.4 µg/mL (≈ 23.8 µM)
  MIC: 16 µg/mL (≈ 36.7 µM)
Candida albicans [20]
  Activity: inactive
Enterococcus [21]
  IC50: 31 µg/mL (≈ 71 µM)
  MIC: 64 µg/mL (≈ 147 µM)

## CCCCOC(=O)[C@H]1O[C@@H](n2ccc(N)nc2=O)C=C[C@@H]1NC(=O)C[C@@H](N)CCN(C)C(=N)N
[1]
  selectivity ratio: 0.2
Enterococcus faecalis [2]
  IC50: 16.1 µg/mL (≈ 33.6 µM)
  MIC: 32 µg/mL (≈ 66.9 µM)
[3]
  selectivity ratio: 0.7
Staphylococcus aureus [4]
  IC50: 34.6 µg/mL (≈ 72.3 µM)
  MIC: 64 µg/mL (≈ 134 µM)
Staphylococcus aureus [5]
  Activity: Active
[6]
  CC50 at 24 h: 21.2 µg/mL (≈ 44.3 µM)
Saccharomyces cerevisiae
  MIC: 64 µg/mL (≈ 134 µM)
Candida albicans [7]
  MIC: > 256 µg/mL
[8]
  selectivity ratio: 0.3
Staphylococcus aureus [9]
  Activity: Active
Enterococcus faecalis [10]
  Activity: Active
Staphylococcus aureus [11]
  IC50: 23.9 µg/mL (≈ 49.9 µM)
  MIC: 64 µg/mL (≈ 134 µM)
[12]
  selectivity ratio: 1.3
Staphylococcus aureus [13]
  Activity: Active
[14]
  selectivity ratio: 0.6
[15]
  selectivity ratio: 0.9
[16]
  selectivity ratio: 0.3
Klebsiella pneumoniae
  IC50: 82.1 µg/mL (≈ 172 µM)
  MIC: > 128 µg/mL
[17]
  selectivity ratio: 0.3
Acinetobacter baumannii
  IC50: 61.5 µg/mL (≈ 129 µM)
  MIC: > 128 µg/mL
Enterococcus [18]
  Activity: Active
Pseudomonas aeruginosa
  IC50: 79.8 µg/mL (≈ 167 µM)
  MIC: > 128 µg/mL
Staphylococcus aureus [19]
  IC50: 28.1 µg/mL (≈ 58.7 µM)
  MIC: 64 µg/mL (≈ 134 µM)
Candida albicans [20]
  Activity: inactive
Enterococcus [21]
  IC50: 130 µg/mL (≈ 272 µM)
  MIC: 256 µg/mL (≈ 535 µM)

## C#CCCCOC(=O)[C@H]1O[C@@H](n2ccc(N)nc2=O)C=C[C@@H]1NC(=O)C[C@@H](N)CCN(C)C(=N)N
[1]
  selectivity ratio: 0.7
Enterococcus faecalis [2]
  IC50: 12.2 µg/mL (≈ 25 µM)
  MIC: 32 µg/mL (≈ 65.5 µM)
[3]
  selectivity ratio: 1.7
Staphylococcus aureus [4]
  IC50: 36 µg/mL (≈ 73.7 µM)
  MIC: 64 µg/mL (≈ 131 µM)
Staphylococcus aureus [5]
  Activity: Active
[6]
  CC50 at 24 h: 50.4 µg/mL (≈ 103 µM)
Saccharomyces cerevisiae
  MIC: 64 µg/mL (≈ 131 µM)
Candida albicans [7]
  MIC: > 128 µg/mL
[8]
  selectivity ratio: 0.8
Staphylococcus aureus [9]
  Activity: Active
Enterococcus faecalis [10]
  Activity: Active
Staphylococcus aureus [11]
  IC50: 19.3 µg/mL (≈ 39.5 µM)
  MIC: 64 µg/mL (≈ 131 µM)
[12]
  selectivity ratio: 4.1
Staphylococcus aureus [13]
  Activity: Active
[14]
  selectivity ratio: 1.4
[15]
  selectivity ratio: 2.6
[16]
  selectivity ratio: 0.5
Klebsiella pneumoniae
  IC50: 92.3 µg/mL (≈ 189 µM)
  MIC: > 128 µg/mL
[17]
  selectivity ratio: 0.7
Acinetobacter baumannii
  IC50: 61.5 µg/mL (≈ 126 µM)
  MIC: > 128 µg/mL
Enterococcus [18]
  Activity: Active
Pseudomonas aeruginosa
  IC50: 74.3 µg/mL (≈ 152 µM)
  MIC: > 128 µg/mL
Staphylococcus aureus [19]
  IC50: 29.2 µg/mL (≈ 59.8 µM)
  MIC: 64 µg/mL (≈ 131 µM)
Candida albicans [20]
  Activity: inactive
Enterococcus [21]
  IC50: 72.1 µg/mL (≈ 148 µM)
  MIC: 128 µg/mL (≈ 262 µM)
